Assay results from ChEMBL document CHEMBL4346672, “Antimicrobial and KPC/AmpC inhibitory activity of functionalized benzosiloxaboroles” (Eur J Med Chem, 2019).

Tested on: not listed separately
Test: Dissociation constant, pKa2 of compound in 0.1 M NaOH by potentiometric analysis
Type: physicochemical
Details: not given

Q: With `C[Si]1(C)OB(O)c2cc3c(c(F)c21)COB3O` as the compound, how does the pKa read?
A: 8.6

Q: For `C[Si]1(C)OB(O)c2cc(B(O)O)cc(F)c21`, which pKa is on record?
A: 10.2

Tested on: Klebsiella pneumoniae
Test: Inhibition of beta lactamase CMY-2 in Klebsiella pneumoniae 78 assessed as potentiation of ceftazidime-induced antibacterial activity by measuring ceftazidime MIC at 16 mg/L incubated for 18 hrs by broth dilution method (reference value: >[…] mg/L)
Details: not given

Q: For `C[Si]1(C)OB(O)c2cc3c(c(F)c21)COB3O`, which MIC is on record?
A: > 64 µg/mL

Tested on: not listed separately
Test: Cytotoxicity against human MRC5 cells assessed as cell viability at 4 ug/ml incubated for 72 hrs by MTT assay
Type: cell-based
Details: read-out: Activity
In short: (§1)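 MRC-5 pd30 human fibroblasts grown in MEM with 10% FBS, 2 mM L-glutamine, penicillin/streptomycin and 1% non-essential amino acids at 37 °C, 5% CO2. Exponentially growing cells trypsinized and seeded at 8×10^3 cells/well, then dosed 18 h later with 2-fold dilutions (0.5% DMSO final) for 72 h. MTT (1 mg/ml final) added for 1 h at 37 °C, formazan dissolved in DMSO, OD read at 570 nm. Four replicates, expressed as % viable versus control.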

Q: Which viability at 72 h, 4 ug/ml does the source give for `C[Si]1(C)OB(O)c2cc3c(c(F)c21)COB3O` here?
A: 108%

Tested on: not listed separately
Test: Cytotoxicity against human MRC5 cells assessed as cell viability at 1 ug/ml incubated for 72 hrs by MTT assay
Type: cell-based
Details: read-out: Activity
In short: as §1

Q: Which viability at 72 h, 1 ug/ml does the source give for `C[Si]1(C)OB(O)c2cc3c(c(F)c21)COB3O` here?
A: 112%

Tested on: Klebsiella pneumoniae
Test: Inhibition of beta lactamase KPC-3 in Klebsiella pneumoniae 83 assessed as potentiation of meropenem-induced antibacterial activity by measuring meropenem MIC at 16 mg/L incubated for 18 hrs by broth dilution method (reference value: […] mg/L)
Details: not given

Q: For `C[Si]1(C)OB(O)c2cc3c(c(F)c21)COB3O`, which MIC is on record?
A: 32 µg/mL

Tested on: Acinetobacter baumannii
Test: Inhibition of beta lactamase OXA-24 in Acinetobacter baumannii 181 assessed as potentiation of ceftazidime-induced antibacterial activity by measuring ceftazidime MIC at 16 mg/L incubated for 18 hrs by broth dilution method (reference value: >[…] mg/L)
Details: not given

Q: With `C[Si]1(C)OB(O)c2cc3c(c(F)c21)COB3O` as the compound, how does the MIC read?
A: > 64 µg/mL

Target: Class A carbapenemase KPC-2 (Escherichia coli) (UniProt A8DS27)
Test: Inhibition of beta lactamase KPC-2 in Escherichia coli 76 assessed as potentiation of meropenem-induced antibacterial activity by measuring meropenem MIC at 16 mg/L incubated for 18 hrs by broth dilution method (reference value: >[…] mg/L)
Details: not given

Q: For `C[Si]1(C)OB(O)c2cc3c(c(F)c21)COB3O`, which MIC is on record?
A: > 64 µg/mL

Tested on: Pseudomonas aeruginosa
Test: Inhibition of beta lactamase AmpC in Pseudomonas aeruginosa 700 assessed as potentiation of ceftazidime-induced antibacterial activity by measuring ceftazidime MIC at 16 mg/L incubated for 18 hrs by broth dilution method (reference value: >[…] mg/L)
Details: not given

Q: Which MIC does the source give for `C[Si]1(C)OB(O)c2cc3c(c(F)c21)COB3O` here?
A: > 64 µg/mL

Tested on: Escherichia coli
Test: Inhibition of beta lactamase KPC-3 in Escherichia coli 82 TR assessed as potentiation of meropenem-induced antibacterial activity by measuring meropenem MIC at 16 mg/L incubated for 18 hrs by broth dilution method (reference value: 2 mg/L)
Details: not given

Q: Which MIC does the source give for `C[Si]1(C)OB(O)c2cc3c(c(F)c21)COB3O` here?
A: 1 µg/mL

Tested on: Klebsiella pneumoniae ATCC BAA-1705
Test: Inhibition of beta lactamase KPC-2 in Klebsiella pneumoniae ATCC BAA 1705 assessed as potentiation of ceftazidime-induced antibacterial activity by measuring ceftazidime MIC at 16 mg/L incubated for 18 hrs by broth dilution method
Details: not given

Q: Which MIC does the source give for `C[Si]1(C)OB(O)c2cc3c(c(F)c21)COB3O` here?
A: 64 µg/mL

Tested on: Klebsiella pneumoniae
Test: Inhibition of beta lactamase SHV-12 in Klebsiella pneumoniae ATCC 700603 assessed as potentiation of ceftazidime-induced antibacterial activity by measuring ceftazidime MIC at 16 mg/L incubated for 18 hrs by broth dilution method (reference value: […] mg/L)
Details: not given

Q: Which MIC does the source give for `C[Si]1(C)OB(O)c2cc3c(c(F)c21)COB3O` here?
A: 32 µg/mL

Tested on: Escherichia coli
Test: Inhibition of beta lactamase CMY-2 in Escherichia coli 77 assessed as potentiation of ceftazidime-induced antibacterial activity by measuring ceftazidime MIC at 16 mg/L incubated for 18 hrs by broth dilution method (reference value: […] mg/L)
Details: not given

Q: Which MIC does the source give for `C[Si]1(C)OB(O)c2cc3c(c(F)c21)COB3O` here?
A: 16 µg/mL

Tested on: Pseudomonas aeruginosa
Test: Inhibition of beta lactamase OXA-15 in Pseudomonas aeruginosa 852 assessed as potentiation of ceftazidime-induced antibacterial activity by measuring ceftazidime MIC at 16 mg/L incubated for 18 hrs by broth dilution method (reference value: >[…] mg/L)
Details: not given

Q: With `C[Si]1(C)OB(O)c2cc3c(c(F)c21)COB3O` as the compound, how does the MIC read?
A: > 64 µg/mL

Tested on: Klebsiella pneumoniae
Test: Inhibition of beta lactamase KPC-3 in Klebsiella pneumoniae 83 assessed as potentiation of ceftazidime-induced antibacterial activity by measuring ceftazidime MIC at 16 mg/L incubated for 18 hrs by broth dilution method (reference value: >[…] mg/L)
Details: not given

Q: For `C[Si]1(C)OB(O)c2cc3c(c(F)c21)COB3O`, which MIC is on record?
A: > 64 µg/mL

Tested on: not listed separately
Test: Cytotoxicity against human MRC5 cells assessed as cell viability at 16 ug/ml incubated for 72 hrs by MTT assay
Type: cell-based
Details: read-out: Activity
In short: as §1

Q: With `C[Si]1(C)OB(O)c2cc3c(c(F)c21)COB3O` as the compound, how does the viability at 72 h, 16 ug/ml read?
A: 100%

Tested on: not listed separately
Test: Cytotoxicity against human MRC5 cells assessed as cell viability at 0.5 ug/ml incubated for 72 hrs by MTT assay
Type: cell-based
Details: read-out: Activity
In short: as §1

Q: For `C[Si]1(C)OB(O)c2cc3c(c(F)c21)COB3O`, which viability at 72 h, 0.5 ug/ml is on record?
A: 112%

Tested on: Klebsiella pneumoniae
Test: Inhibition of beta lactamase KPC-3 in Klebsiella pneumoniae 81 assessed as potentiation of meropenem-induced antibacterial activity by measuring meropenem MIC at 16 mg/L incubated for 18 hrs by broth dilution method (reference value: […] mg/L)
Details: not given

Q: With `C[Si]1(C)OB(O)c2cc3c(c(F)c21)COB3O` as the compound, how does the MIC read?
A: 8 µg/mL

Tested on: Escherichia coli
Test: Inhibition of beta lactamase CMY-2 in Escherichia coli 77 assessed as potentiation of ceftazidime-induced antibacterial activity by measuring diameter of zone inhibition at 0.3 mg incubated for 18 hrs in presence of 30 ug ceftazidime by CLSI disc diffusion method (Rvb=13 mm)
Details: not given
In short: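 AmpC combination disc test on Mueller-Hinton agar, following EUCAST guidance and Yagi et al. Inhibition zones were compared between a CAZ-30 disc and a ceftazidime disc plus agent or PBA, each at 0.3 mg per disc. Plates were incubated at 35 °C for 18 h. A zone difference of at least 5 mm was counted as inhibition.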

Q: For `C[Si]1(C)OB(O)c2cc3c(c(F)c21)COB3O`, which inhibition zone (IZ) is on record?
A: 20 mm

Tested on: Klebsiella pneumoniae
Test: Inhibition of beta lactamase KPC-2 in Klebsiella pneumoniae 75 assessed as potentiation of ceftazidime-induced antibacterial activity by measuring ceftazidime MIC at 16 mg/L incubated for 18 hrs by broth dilution method (reference value: […] mg/L)
Details: not given

Q: For `C[Si]1(C)OB(O)c2cc3c(c(F)c21)COB3O`, which MIC is on record?
A: > 64 µg/mL

Tested on: Acinetobacter baumannii
Test: Inhibition of beta lactamase OXA-24 in Acinetobacter baumannii 181 assessed as potentiation of meropenem-induced antibacterial activity by measuring meropenem MIC at 16 mg/L incubated for 18 hrs by broth dilution method (reference value: […] mg/L)
Details: not given

Q: For `C[Si]1(C)OB(O)c2cc3c(c(F)c21)COB3O`, which MIC is on record?
A: > 64 µg/mL

Tested on: not listed separately
Test: Cytotoxicity against human MRC5 cells assessed as cell viability at 32 ug/ml incubated for 72 hrs by MTT assay
Type: cell-based
Details: read-out: Activity
In short: as §1

Q: Which viability at 72 h, 32 ug/ml does the source give for `C[Si]1(C)OB(O)c2cc3c(c(F)c21)COB3O` here?
A: 54.3%

Tested on: not listed separately
Test: Cytotoxicity against human MRC5 cells assessed as cell viability at 2 ug/ml incubated for 72 hrs by MTT assay
Type: cell-based
Details: read-out: Activity
In short: as §1

Q: For `C[Si]1(C)OB(O)c2cc3c(c(F)c21)COB3O`, which viability at 72 h, 2 ug/ml is on record?
A: 116%

Tested on: Klebsiella pneumoniae 700603
Test: (§2) Inhibition of extended-spectrum beta lactamase in Klebsiella pneumoniae ATCC 700603 assessed as potentiation of cefotaxime-induced antibacterial activity by measuring diameter of zone inhibition at 0.3 mg incubated for 18 hrs in presence of 10 ug cefotaxime by CLSI disc diffusion method (Rvb=19 mm)
Details: not given
In short: (§3)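 EUCAST ESBL combination disc test on Mueller-Hinton agar. Zones were compared between a ceftazidime or cefotaxime disc alone and the same disc plus agent at 0.3 mg per disc. Clavulanic acid discs at 0.01 mg per disc served as reference. Plates were incubated at 35 °C for 18 h. A difference of at least 5 mm was counted as inhibition.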

Q: Which inhibition zone (IZ) does the source give for `C[Si]1(C)OB(O)c2cc3c(c(F)c21)COB3O` here?
A: 19 mm

Tested on: Klebsiella pneumoniae 700603
Test: as §2, with “ceftazidime-induced” for “cefotaxime-induced”, “ceftazidime” for “cefotaxime”, “(Rvb=13” for “(Rvb=19”
Details: not given
In short: as §3

Q: For `C[Si]1(C)OB(O)c2cc3c(c(F)c21)COB3O`, which inhibition zone (IZ) is on record?
A: 13 mm
